# An excerpt weighted towards active compounds, which were near 4% of everything screened.
# OX1R antag-1 – antagonists of human orexin 1 receptor (OX1R); Orexin/Hypocretin receptor type 1 (Homo sapiens), O43613; OX1R-expressing cells, FRET antagonist read-out; inhibition, % at 6.6 µM; 1.8% of 330,000 active; AID 485270, 2010; in the data active = inhibition mostly above about 38%, no sharp cut-off; inactive = mostly below about 40%;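 note: 0% = agonist challenge alone and 100% = reference antagonist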
# OX1R antag-2 – OX1R (HCRTR1) antagonists, primary screen, fluorescence, CHO/OX1R cells, Fluo-8 calcium, orexin A. AID 434989, 2010. Orexin/Hypocretin receptor type 1 (Homo sapiens), O43613. inhibition, % at 5 µM. 0.43% of 330,000 active. Fluo-8 calcium fluorescence;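 active = inhibition above its plate's threshold, mean inhibition of all tested compounds on the plate plus 3 SD, cut at about 37% in these data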;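 note: 0% = orexin A challenge wells and 100% = SB-334867-A antagonist wells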
# NTR1 ag – agonists of human NTR1, primary screen, imaging, U2OS cells, beta-arrestin-GFP, high content. Neurotensin receptor type 1 (Homo sapiens), P30989. NTR1-U2OS beta-arrestin-GFP spot imaging, agonist mode. activation, % at 20 µM. 0.17% of 330,000 active. AID 493036, 2011;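 active = activation at or above 40% of the spot to cytoplasm intensity ratio, with at least 20 cells analyzed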;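 note: 0% = DMSO without peptide and 100% = 100 nM NTR1 peptide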
# Target sequence (P30989 whole entry, looked up): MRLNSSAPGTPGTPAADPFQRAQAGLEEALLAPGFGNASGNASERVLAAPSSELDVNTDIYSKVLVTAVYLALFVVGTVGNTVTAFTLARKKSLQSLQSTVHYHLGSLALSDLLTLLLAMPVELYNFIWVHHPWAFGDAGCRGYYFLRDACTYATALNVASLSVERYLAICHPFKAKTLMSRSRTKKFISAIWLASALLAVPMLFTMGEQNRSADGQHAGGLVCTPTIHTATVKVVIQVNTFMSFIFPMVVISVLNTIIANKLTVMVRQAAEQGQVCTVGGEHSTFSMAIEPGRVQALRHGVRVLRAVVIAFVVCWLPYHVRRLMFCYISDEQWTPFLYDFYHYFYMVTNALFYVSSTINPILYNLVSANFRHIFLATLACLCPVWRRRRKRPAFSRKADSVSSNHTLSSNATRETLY
# CHO parental Ca – ATP-evoked calcium signal inhibitors, parental CHO, primary screen, counter-screen for OX1R antagonist project, cell-based, fluorescence, Fluo-8 calcium dye | parental CHO-K1, ATP-induced calcium, Fluo-8 fluorescence | inhibition, % at 5.6 µM | 0.63% of 330,000 active;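 active = inhibition above that plate's mean sample inhibition plus 3 SD, cut at about 26% in these data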;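 note: 0% = ATP-challenged DMSO wells and 100% = DMSO wells without ATP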
#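 Test system: untransfected parental CHO cell line; also added: ATP stimulus; dosing: 5.6 µM, single dose; signal: calcium-sensitive Fluo-8 fluorescence; measure: percent inhibition of ATP-evoked calcium rise, normalized to controls; benchmarks: low control ATP plus DMSO, high control DMSO only; replication: one well per compound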
# TAAR1 agonist – human TAAR1 agonists, primary screen, Fluo-8 calcium fluorescence, CHO RD-HGA16 cells | vehicle wells 0%, saturating PEA agonist 100% | activation, % at 3 µM | 0.99% of 360,000 active | AID 624467, 2012;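 active = activation above the mean activation of all test compounds in the run plus 3 SD, cut at about 38% in these data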
# Target sequence (Q96RJ0 whole entry, looked up): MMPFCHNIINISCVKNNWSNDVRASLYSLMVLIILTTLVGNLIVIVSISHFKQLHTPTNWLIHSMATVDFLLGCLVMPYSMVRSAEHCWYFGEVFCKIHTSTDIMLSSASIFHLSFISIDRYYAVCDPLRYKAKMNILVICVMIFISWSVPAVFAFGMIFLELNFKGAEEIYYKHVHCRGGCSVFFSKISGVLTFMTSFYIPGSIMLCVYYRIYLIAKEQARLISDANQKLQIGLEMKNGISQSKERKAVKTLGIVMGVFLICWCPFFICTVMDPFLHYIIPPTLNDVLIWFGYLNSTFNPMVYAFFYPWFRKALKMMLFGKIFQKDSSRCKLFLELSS
#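 Assay system – CHO-derived RD-HGA16 cells with stable Gα16 and human TAAR1 · Compound dosing – one-point dosing at 3 µM (nominal) · Incubation – 17-24 h seeding, 75 min 37 °C dye, 30 min RT · Measured by – kinetic Fluo-8 calcium fluorescence · Control set – DMSO vehicle as 0%, PEA at EC100 as 100% · Repeats – single well for each compound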
# TAAR1 antagonist – human TAAR1 antagonists, primary screen, Fluo-8 calcium fluorescence, CHO RD-HGA16 cells. antagonist. AID 624466, 2012. 1.5% of 360,000 active. Trace amine-associated receptor 1 (Homo sapiens), Q96RJ0. inhibition, % at 3 µM;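 active = inhibition above a per-plate cutoff, the mean inhibition of test compounds on that plate plus 3 SD, cut at about 49% in these data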;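 note: 0% = DMSO plus EC80 beta-PEA response and 100% = DMSO alone without agonist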
#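 Test system: CHO RD-HGA16 cells bearing hTAAR1 | Reagent: β-PEA, EC80 | Compound dosing: 3 µM, single point | Schedule: Dye loading 75 min at 37 °C, then 30 min room temperature | Signal: Calcium fluorescence with Fluo-8 | Evaluation: Percent inhibition of PEA-evoked calcium signal, max/basal emission ratio | Control set: DMSO-only wells and EC80 β-PEA-stimulated wells | Repeats: Singlicate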
# NTR1 ag confirm – NTR1 agonists, single-dose retest, confirmation, imaging, U2OS cells, beta-arrestin-GFP, single concentration; shares compounds with NTR1 ag; NTR1-U2OS beta-arrestin-GFP translocation imaging; activation, % at 20 µM; 38% of 480 active; AID 504550, 2011;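 active = mean activation at 20 µM of at least 40%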;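 note: 0% = DMSO without peptide and 100% = 100 nM NTR1 peptide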
# nonsel antag count – nonselective antagonists in TAAR1 counter-screen cells, counter-screen for hTAAR1 antagonist project, cell-based, fluorescence, calcium; 77% of 2,400 active; inhibition, % at 3 µM; AID 651780, 2012; counterscreen cell line, antagonist mode; shares compounds with TAAR1 antagonist; in the data active = inhibition above about 22%;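 note: CHO-Ga16 host cells stimulated with ATP at an EC80 level; 0% = agonist EC80 plus vehicle and 100% = vehicle without agonist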
# TAAR1 antag conf – human TAAR1 antagonists, retest of hits, confirmation, cell-based, fluorescence; shares compounds with TAAR1 antagonist; AID 651785, 2012; inhibition, % at 3 µM; TAAR1-expressing cells, fluorescence antagonist read-out; 40% of 2,400 active; in the data active = inhibition above about 49%;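 note: CHO-Ga16 host cells challenged with agonist PEA near its EC80; 0% = agonist at EC80 plus vehicle and 100% = vehicle with no agonist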
# Ga16 ag counter-1 – calcium activation in Ga16-expressing cells, counter-screen for TAAR1 antagonist project, cell-based, fluorescence | shares compounds with TAAR1 antagonist | agonist counterscreen | activation, % at 3 µM | 18% of 2,400 active | AID 651953, 2012; in the data active = activation above about 12%;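 note: 0% = vehicle wells and 100% = saturating stimulus response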
# TAAR1 ag count – TAAR1 activation by candidate antagonists – cell-based, fluorescence, counter-screen for TAAR1 antagonist project; shares compounds with TAAR1 antagonist; hTAAR1 cell line, agonist mode; activation, % at 3 µM; 2% of 2,400 active; in the data active = activation above about 37%;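 note: CHO cells stably expressing TAAR1 with calcium dye readout; 0% = DMSO vehicle and 100% = full agonist response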
# TAAR1 ag conf – human TAAR1 agonists, retest of hits, confirmation, Fluo-8 calcium fluorescence, CHO RD-HGA16 cells. AID 651783, 2012. 82% of 2,400 active. activation, % at 3 µM. scaled: DMSO 0%, maximal phenethylamine 100%. shares compounds with TAAR1 agonist;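 active = activation above a cutoff set at the run's mean compound activation plus 3 SD, cut at about 39% in these data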
# Ga16 ag counter-2 – nonselective calcium mobilization agonists, CHO-Ga16 cells, counter-screen for hTAAR1 agonist project, cell-based, fluorescence, CHO-Ga16 parental line; 50% of 2,400 active; shares compounds with TAAR1 agonist; activation, % at 3 µM; AID 651787, 2012; Fluo-8 calcium fluorescence; normalized to maximal ATP response, DMSO zero;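 active = activation above the run cutoff, the mean activation over all tested wells plus 3 SD, cut at about 12% in these data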;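 note: 0% = DMSO wells and 100% = maximal ATP response on the peak over basal ratio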
# TAAR1 desens – TAAR1 desensitization by agonist hits, confirmation, counter-screen for TAAR1 agonist project, cell-based, fluorescence, tachyphylaxis. CHO RD-HGA16 hTAAR1, Fluo-8 calcium, beta-PEA response inhibition. inhibition, % at 3 µM. shares compounds with TAAR1 agonist. AID 651951, 2012. 46% of 2,400 active;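 active = inhibition above the run cutoff, the mean inhibition of all test compounds plus 3 SD, cut at about 49% in these data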;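 note: beta-PEA stimulus applied at its EC80; loss of beta-PEA calcium signal after compound pretreatment read as receptor desensitization; 0% = DMSO with beta-PEA at EC80 and 100% = DMSO alone without agonist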
# Ga16 antag count – inhibition of ATP-evoked calcium response in CHO-Ga16 cells, counter-screen for TAAR1 agonist project, cell-based, fluorescence; inhibition, % at 3 µM; shares compounds with TAAR1 agonist; AID 651952, 2012; CHO-Ga16 ATP-induced calcium, Fluo-8 fluorescence; 39% of 2,400 active;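 active = inhibition above the plate's mean compound inhibition plus 3 SD, computed per plate, cut at about 22% in these data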;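 note: 0% = EC80 ATP with DMSO and 100% = DMSO wells without ATP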
# An asterisk follows results filed as active; nt = no result shown.
SMILES,OX1R antag-1,OX1R antag-2,NTR1 ag,CHO parental Ca,TAAR1 agonist,TAAR1 antagonist,nonsel antag count,TAAR1 antag conf,Ga16 ag counter-1,TAAR1 ag count,others
COc1cc(/C=N/n2cnnc2)ccc1OC(=O)c1ccncc1,2.5,-7.3,-0.5,-10.9,1.7,106.7*,6.2,3.6,0.6,-0.7,
CCOc1cc(/C=C(/C#N)c2nc3ccccc3[nH]2)ccc1Oc1ccc([N+](=O)[O-])cn1,25.0,-5.2,3.8,-7.9,15.0,64.6*,54.2*,65.6*,9.8,6.9,
O=C(Nc1ccc(OCc2ccccc2)cc1)c1ccccc1,21.4,-13.9,0.0,-4.4,1.0,-2.7,nt,nt,nt,nt,
CN(C(=O)c1cnc(N2CCN(c3ncccn3)CC2)c2ccccc12)c1ccc(Cl)cc1,5.8,-33.6,-0.3,-19.8,14.4,50.9*,15.2,39.5,8.0,12.6,
CCCCCCCCN1C(=O)[C@@H](CC(=O)N2CCN(C(=O)OCC)CC2)C[C@@]2(C(=O)OC)C1=C[C@H](C(C)(C)C)O[C@@H]2C,nt,nt,nt,nt,-1.7,-21.9,nt,nt,nt,nt,
O=CNNC(=O)c1cccc([N+](=O)[O-])c1,26.0,9.2,4.6,10.1,1.2,-13.0,nt,nt,nt,nt,
CCCCNc1c(-c2cccc(-c3cc(C(C)=O)cs3)c2)nc2ccc(C)cn12,50.0,-13.0,40.6*,-14.9,14.7,67.5*,36.0*,54.0*,6.6,4.8,NTR1 ag confirm=22.4
Nc1nc(/C=C/c2cccnc2)nc(-c2ccccc2O)n1,39.1,-6.7,6.0,8.9,33.1,67.0*,32.4*,57.5*,14.5*,18.1,
O=C(Nc1cccc(NC(=O)c2sc3ccccc3c2Cl)c1)c1ccco1,76.4*,-5.7,1.4,-21.7,8.4,54.7*,18.8,21.0,1.8,-2.7,
NS(=O)(=O)c1ccc(CNC(=O)c2cc(-c3cccs3)nc3ccccc23)cc1,7.2,-2.0,1.9,-1.9,15.1,68.6*,35.5*,51.0*,9.0,11.8,
CC(C)OC(=O)N(C)C[C@H]1OCc2cn(nn2)CCCC(=O)N([C@@H](C)CO)C[C@@H]1C,nt,nt,nt,nt,5.9,5.7,nt,nt,nt,nt,
CCOC(=O)C1CCCN(C(=O)c2cc(Nc3ccc(OC)cc3)nc3ccccc23)C1 (stereo unspecified),18.4,-31.2,0.0,-27.8,12.3,48.8*,28.8*,45.1,7.5,4.6,
Cc1ccc(-c2ccc(/C=C3\C(=O)ON=C3c3ccccc3)o2)c([N+](=O)[O-])c1,22.1,3.3,99.6*,-7.4,21.0,64.6*,77.9*,80.7*,23.9*,27.7,NTR1 ag confirm=85.1*
Cc1ccc2c(c1)n([O-])c1c([n+]2=O)CCCC1,28.9,-9.2,-3.3,-0.8,0.7,-2.7,nt,nt,nt,nt,
O=C1c2cccc3c([N+](=O)[O-])ccc(c23)C(=O)N1O,21.0,-14.3,1.6,-2.3,-1.7,-39.8,nt,nt,nt,nt,
CCC(C)NC(=O)c1ccc2c(c1)S(=O)(=O)c1ccccc1C2=O (stereo unspecified),nt,nt,0.1,nt,1.7,3.9,nt,nt,nt,nt,
Nc1[nH]n(-c2ccccc2)c(=O)c1N=Nc1ccccc1,52.0,-1.6,0.8,-17.1,-4.1,4.5,nt,nt,nt,nt,
CCN(CCNCC(O)COc1ccccc1C(C)C)c1cccc(C)c1 (stereo unspecified),-12.7,-5.0,53.5*,30.6*,73.3*,42.6,nt,nt,nt,nt,NTR1 ag confirm=15.3;TAAR1 ag conf=78.8*;Ga16 ag counter-2=19.9*;TAAR1 desens=57.7*;Ga16 antag count=38.6*
O=C(Nc1ccc(-c2noc(CCc3ccccc3)n2)cc1)c1cccnc1,26.1,15.8,66.7*,8.8,24.0,69.3*,36.8*,51.4*,14.0*,14.1,NTR1 ag confirm=14.5
COc1ccc(Cn2c(-c3ccc(C)cc3)nc3c(c(=O)c4ccccc4n3C)c2=O)cc1,14.6,-27.2,40.8*,-8.6,91.5*,57.8*,nt,nt,nt,nt,NTR1 ag confirm=22.8;TAAR1 ag conf=84.9*;Ga16 ag counter-2=52.9*;TAAR1 desens=67.9*;Ga16 antag count=41.7*
CC(=O)Nc1ccc(NC2=C(Cl)C(=O)c3ccccc3C2=O)cc1,nt,nt,-3.2,nt,-3.5,65.0*,39.5*,46.8,-2.7,-6.2,

# High-throughput results (PubChem)
